Measurements reported in ChEMBL document CHEMBL5532647, “Design, synthesis, ADME and biological evaluation of benzylpiperidine and benzylpiperazine derivatives as novel reversible monoacylglycerol lipase (MAGL) inhibitors” (Eur J Med Chem, 2024).
In brackets after ≈: the same amount, converted by molar mass. Activity calls are given as the source filed them. The rule behind the calls is not given here.

Experiments:
[1] = target: T1, Fatty-acid amide hydrolase 1 (Homo sapiens) (UniProt O00519); assay: Inhibition of FAAH in human U-937 cells at 10 uM preincubated with compound for 15 mins followed by 2-OG addition and measured after 15 mins by scintillation liquid counter analysis; format: cell-based; conditions: time 30.0 min
T1 sequence (whole entry): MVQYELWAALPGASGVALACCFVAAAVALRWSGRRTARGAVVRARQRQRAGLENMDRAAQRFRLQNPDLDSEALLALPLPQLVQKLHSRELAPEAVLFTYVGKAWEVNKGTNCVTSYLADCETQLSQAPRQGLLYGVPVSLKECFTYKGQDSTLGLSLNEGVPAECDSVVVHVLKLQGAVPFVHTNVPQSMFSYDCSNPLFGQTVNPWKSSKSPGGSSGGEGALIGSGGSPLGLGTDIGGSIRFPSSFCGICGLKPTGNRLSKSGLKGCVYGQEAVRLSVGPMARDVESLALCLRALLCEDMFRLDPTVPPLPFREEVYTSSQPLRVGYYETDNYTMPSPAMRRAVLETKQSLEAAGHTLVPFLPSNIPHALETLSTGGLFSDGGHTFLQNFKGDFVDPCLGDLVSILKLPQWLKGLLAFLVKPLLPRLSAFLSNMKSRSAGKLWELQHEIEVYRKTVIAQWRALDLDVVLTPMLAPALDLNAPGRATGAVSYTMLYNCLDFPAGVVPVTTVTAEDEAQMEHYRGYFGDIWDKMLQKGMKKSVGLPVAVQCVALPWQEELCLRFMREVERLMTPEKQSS

[2] = target: Cannabinoid receptor 1 (Homo sapiens) (UniProt P21554); assay: Displacement of [3H]CP55940 from human CB1 receptor at 10 uM incubated for 90 mins
Summary of the method: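 Membranes expressing hCB1 or hCB2 in 50 mM Tris-HCl buffer, pH 7.4, with 2.5 mM EDTA, 5 mM MgCl2 and 0.5% fatty acid-free BSA. Incubated with compound (10 μM screening) or vehicle plus 0.5 nM [3H]CP55,940 for 90 min at 30 °C. Non-specific binding defined with 10 μM […]. GF/B filtration, ice-cold buffer washes, radioactivity counted. Two independent experiments in triplicate.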

[3] = Thermodynamic aqueous solubility of the compound by LC-MS/MS analysis; format: physicochemical; conditions: read-out: Therm_solubility
Summary of the method: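 Solid compound (1 mg) shaken overnight in 1 mL distilled water at room temperature. Suspension passed through a 0.45 μm nylon filter. Dissolved compound quantified in triplicate by UV/LC-MS or LC-MS/MS against a calibration curve of compound in methanol.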

[4] = Apparent permeability of the compound by PAMPA method; format: ADME
Summary of the method: (§1)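 Donor solution made from 1 mM DMSO stock diluted in 25 mM phosphate buffer pH 7.4 to 500 μM final. Filter coated with 1% (w/v) phosphatidylcholine in dodecane. Acceptor was 1:1 v/v DMSO/phosphate buffer. Sandwich incubated 5 h at room temperature. Compound in donor and acceptor wells quantified by UV/LC-MS.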

[5] = Permeability of the compound assessed as membrane retention rate by PAMPA method; format: ADME; summary of the method: as §1
[6] = Metabolic stability in human liver microsome in presence of NADPH-regenerating system by UV/LC-MS analysis; format: ADME; conditions: microsomes
Summary of the method: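 Compound incubated 1 h at 37 °C with human liver microsomes (0.2 mg/mL) and an NADPH-regenerating system (NADPH 0.2 mM, NADP+ 1 mM, glucose-6-phosphate 4 mM, G6PDH 4 unit/mL, MgCl2 48 mM) in 25 mM phosphate buffer pH 7.4. Quenched with acetonitrile, then centrifuged. Parent and metabolites measured by UV/LC-MS. Percent unmetabolized obtained against reference solutions; three independent experiments.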

[7] = Stability in human plasma measured after 24 hrs by UV/LC-MS analysis; format: ADME, cell-free; conditions: read-out: Stability
Summary of the method: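 Compound (2 mM) incubated at 37 °C in pooled human plasma (55.7 mg protein/mL) with HEPES 25 mM, NaCl 140 mM, pH 7.4. Samples taken at 0–24 h and precipitated with cold acetonitrile. After centrifugation, supernatant analysed by UV/LC-MS. Three independent experiments.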

[8] = Toxicity in Tenebrio molitor coleoptera assessed as lethal dose measured for 7 days; conditions: time 7 day
Summary of the method: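 Tenebrio molitor beetles used within three days of metamorphosis. Compound dissolved in DMSO, 1 μL injected into the hemocoel between pronotum and elytron. Range-finding on 1 insect starting at 200 mg/kg. Dose then given to five insects with survival monitored 7 days, repeated until LD50 found, and confirmed in ten insects.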

Sequence of Cannabinoid receptor 1 (Homo sapiens) (P21554 whole entry): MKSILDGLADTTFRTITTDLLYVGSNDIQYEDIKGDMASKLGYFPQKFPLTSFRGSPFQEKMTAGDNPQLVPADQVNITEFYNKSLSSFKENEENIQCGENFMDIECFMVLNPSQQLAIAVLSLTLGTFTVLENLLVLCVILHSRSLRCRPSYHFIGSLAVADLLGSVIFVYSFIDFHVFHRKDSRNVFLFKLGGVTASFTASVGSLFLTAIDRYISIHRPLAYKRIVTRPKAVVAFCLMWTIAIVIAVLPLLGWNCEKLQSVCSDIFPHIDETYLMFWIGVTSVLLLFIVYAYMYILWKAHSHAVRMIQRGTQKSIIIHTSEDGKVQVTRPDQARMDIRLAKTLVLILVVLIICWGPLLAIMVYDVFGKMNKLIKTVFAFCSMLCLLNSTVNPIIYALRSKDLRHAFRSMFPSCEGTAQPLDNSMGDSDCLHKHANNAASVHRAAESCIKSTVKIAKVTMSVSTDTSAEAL

| SMILES | inhibition [1] | Activity [2] | solubility thermodynamic [3] [µg/mL] | Papp [4] [×10⁻⁶ cm/s] | R% [5] [%] | Stability [6] [%] | remaining at 24 h [7] [%] | LD50 at 168 h [8] [mg/kg] |
| --- | --- | --- | --- | --- | --- | --- | --- | --- |
| O=C(c1cc(O)ccc1F)N1CCC(Cc2cccc(Sc3cc(C(F)(F)F)ccn3)c2)CC1 | inactive | inactive | 0.00321 (≈ 0.00655 µM) | 3.3 | 17.3 | 96.76 | 74.1 | 200 |
| O=C(c1cc(O)ccc1F)N1CCN(Cc2cccc(Sc3cc(C(F)(F)F)ccn3)c2)CC1 | inactive | inactive | 5.47 (≈ 11.1 µM) | 1.33 | 3.2 | 98.51 | > 99 | 300 |
| O=C(c1cccc(O)c1)N1CCC(Cc2cccc(Sc3cc(C(F)(F)F)ccn3)c2)CC1 | inactive | inactive |  |  |  |  |  |  |
| O=C(c1cccc(O)c1)N1CCC(Cc2ccc(F)c(Sc3cc(C(F)(F)F)ccn3)c2)CC1 | inactive | inactive |  |  |  |  |  |  |
